Data set [1] has as its target PRC2 (Homo sapiens, UniProt Q15910). The data set is described as follows: Differential scanning fluorimetry binding assay. Conditions: 750 nM PRC2, 20 μM compound, 200 μM activating peptide; mean ± SEM, N = 3. In short, it runs like this: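 In-house pentameric PRC2 was mixed with test compound, H3K27me3 activator peptide and 4× thermal-shift dye in 50 mM Hepes pH 7.4, 100 mM NaCl, 1 mM TCEP, 0.2% DMSO. The mix was equilibrated 90 min at RT, then melted from 25 °C to 95 °C at 0.05 °C/s in a real-time PCR instrument. Tm was taken from the first-derivative peak and from a Boltzmann fit. ΔTm is compound minus DMSO control.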

A short description of data set [2]: Plasma protein binding. It counts as in vitro ADME.
Data set [3] concerns H3K27me3 levels in KARPAS-422 tumors. The data set is described as follows: Tumor pharmacodynamic assay. It counts as in vivo, mice. Conditions: Day 12.

The text below walks through data of paper PMC7949150 (The Journal of Biological Chemistry, 2021).

PRC2, sequence (Q15910 whole entry): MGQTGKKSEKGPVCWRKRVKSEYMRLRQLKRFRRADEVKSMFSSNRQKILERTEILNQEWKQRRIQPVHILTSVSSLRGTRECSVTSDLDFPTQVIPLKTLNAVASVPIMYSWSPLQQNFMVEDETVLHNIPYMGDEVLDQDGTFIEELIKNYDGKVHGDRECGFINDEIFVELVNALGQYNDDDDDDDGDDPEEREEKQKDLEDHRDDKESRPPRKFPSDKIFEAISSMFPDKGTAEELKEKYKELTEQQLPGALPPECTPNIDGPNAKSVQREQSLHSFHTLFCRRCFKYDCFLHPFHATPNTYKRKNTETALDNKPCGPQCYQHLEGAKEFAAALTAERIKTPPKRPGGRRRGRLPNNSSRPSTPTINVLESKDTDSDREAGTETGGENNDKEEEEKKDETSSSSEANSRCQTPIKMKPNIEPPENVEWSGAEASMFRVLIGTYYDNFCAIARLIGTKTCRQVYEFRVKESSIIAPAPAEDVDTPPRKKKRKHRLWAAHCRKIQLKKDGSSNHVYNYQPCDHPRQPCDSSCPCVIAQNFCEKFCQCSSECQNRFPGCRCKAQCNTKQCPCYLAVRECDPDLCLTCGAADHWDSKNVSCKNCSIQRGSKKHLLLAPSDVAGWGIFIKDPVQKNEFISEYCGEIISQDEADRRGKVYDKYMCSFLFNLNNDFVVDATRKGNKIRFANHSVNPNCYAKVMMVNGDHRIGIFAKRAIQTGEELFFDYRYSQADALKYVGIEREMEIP
PRC2, sequence (O75530 whole entry partner): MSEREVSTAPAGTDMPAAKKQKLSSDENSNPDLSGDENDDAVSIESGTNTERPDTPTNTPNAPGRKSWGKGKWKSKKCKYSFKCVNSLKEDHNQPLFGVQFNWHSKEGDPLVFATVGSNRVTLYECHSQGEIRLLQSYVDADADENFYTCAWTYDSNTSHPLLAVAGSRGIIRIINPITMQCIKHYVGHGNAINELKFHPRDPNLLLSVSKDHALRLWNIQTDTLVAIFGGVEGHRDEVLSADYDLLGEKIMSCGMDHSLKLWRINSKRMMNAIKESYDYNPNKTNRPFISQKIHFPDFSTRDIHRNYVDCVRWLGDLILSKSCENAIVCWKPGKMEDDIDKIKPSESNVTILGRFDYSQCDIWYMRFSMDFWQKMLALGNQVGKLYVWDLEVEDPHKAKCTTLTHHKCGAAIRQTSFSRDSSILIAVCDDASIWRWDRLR
PRC2, sequence (Q15022 whole entry partner): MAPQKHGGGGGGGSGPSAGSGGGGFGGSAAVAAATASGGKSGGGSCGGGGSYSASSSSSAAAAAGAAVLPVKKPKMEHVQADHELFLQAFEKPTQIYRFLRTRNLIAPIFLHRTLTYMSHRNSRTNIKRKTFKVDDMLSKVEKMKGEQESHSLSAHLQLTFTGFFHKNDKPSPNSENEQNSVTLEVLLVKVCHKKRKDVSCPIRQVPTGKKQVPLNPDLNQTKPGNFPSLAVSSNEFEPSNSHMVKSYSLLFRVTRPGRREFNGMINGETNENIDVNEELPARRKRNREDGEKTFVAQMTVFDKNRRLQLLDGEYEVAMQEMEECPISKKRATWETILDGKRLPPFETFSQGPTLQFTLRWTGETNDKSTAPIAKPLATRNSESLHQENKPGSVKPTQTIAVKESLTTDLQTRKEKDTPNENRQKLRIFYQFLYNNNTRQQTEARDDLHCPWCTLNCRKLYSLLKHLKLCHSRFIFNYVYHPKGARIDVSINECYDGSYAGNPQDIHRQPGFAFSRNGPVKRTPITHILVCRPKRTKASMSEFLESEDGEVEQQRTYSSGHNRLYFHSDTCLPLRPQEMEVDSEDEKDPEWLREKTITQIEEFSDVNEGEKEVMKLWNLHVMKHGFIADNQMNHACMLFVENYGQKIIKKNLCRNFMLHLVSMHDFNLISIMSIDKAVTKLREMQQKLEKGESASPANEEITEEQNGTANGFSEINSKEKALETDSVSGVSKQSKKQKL
PRC2, sequence (Q16576 whole entry partner): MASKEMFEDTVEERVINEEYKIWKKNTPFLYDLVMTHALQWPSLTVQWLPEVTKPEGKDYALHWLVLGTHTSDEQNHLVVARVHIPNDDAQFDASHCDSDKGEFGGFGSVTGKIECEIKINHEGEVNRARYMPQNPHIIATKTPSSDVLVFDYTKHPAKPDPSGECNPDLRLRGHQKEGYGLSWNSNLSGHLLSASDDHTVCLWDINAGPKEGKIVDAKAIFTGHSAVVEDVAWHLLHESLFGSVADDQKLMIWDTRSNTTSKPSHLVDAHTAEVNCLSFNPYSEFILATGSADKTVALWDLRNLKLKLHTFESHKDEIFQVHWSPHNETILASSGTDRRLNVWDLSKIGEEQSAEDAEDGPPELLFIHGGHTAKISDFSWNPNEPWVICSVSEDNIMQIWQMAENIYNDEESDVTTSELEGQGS
PRC2, sequence (Q09028 whole entry partner): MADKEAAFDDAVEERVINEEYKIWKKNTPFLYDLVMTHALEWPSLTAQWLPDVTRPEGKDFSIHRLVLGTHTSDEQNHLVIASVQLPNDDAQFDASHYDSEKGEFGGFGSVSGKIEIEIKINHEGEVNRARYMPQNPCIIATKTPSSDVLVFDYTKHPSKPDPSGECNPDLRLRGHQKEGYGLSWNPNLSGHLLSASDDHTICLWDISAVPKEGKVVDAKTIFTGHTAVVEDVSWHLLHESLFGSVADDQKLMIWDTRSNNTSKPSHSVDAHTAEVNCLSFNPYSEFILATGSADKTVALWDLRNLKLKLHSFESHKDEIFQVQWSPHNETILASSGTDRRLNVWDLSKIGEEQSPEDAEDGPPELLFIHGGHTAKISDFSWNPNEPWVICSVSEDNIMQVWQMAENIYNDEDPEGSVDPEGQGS

For `COc1cc(C)[nH]c(=O)c1CNC(=O)c1c(C)n([C@H](C)C2CCN(CC(F)(F)F)CC2)c2ccccc12` [CPI-1205, (R)-N-((4-Methoxy-6-methyl-2-oxo-1,2-dihydropyridin-3-yl)methyl)-2-methyl-1-(1-(1-(2,2,2-trifluoroethyl)piperidin-4-yl)ethyl)-1H-indole-3-carboxamide], the “ΔTmD (first derivative melting peak)” value in data set [1] came to 11.54 ± 0.05 °C.
By fraction unbound is commonly meant free concentration divided by total concentration. A lower fraction unbound goes with little free substance. Consider `CCN(c1cc(-c2ccc(CN3CCOCC3)cc2)cc(C(=O)NCc2c(C)cc(C)[nH]c2=O)c1C)C1CCOCC1` [Tazemetostat], for which the fraction unbound in data set [2] is 0.009. The same molecule returned a total plasma levels (25 mg/kg QD PO, 1 h postdose on Day 12) of 6100 ng/mL. Also, the “total concentration in tumors” value (female, CB-17 SCID, mouse, in vivo) was 730 ng/g. For the same molecule, the “reduction in H3K27me3 levels in tumors” value in data set [3] (25 mg/kg QD PO) is on record as “no statistically significant reduction”. In addition, in data set [3] (160 mg/kg BID PO), the “H3K27me3 levels in tumors” value is given as “significant loss of H3K27me3 levels”.
